Assay [1] deals with Mitochondrial complex I; NADH oxidoreductase (Bos taurus, UniProt P25708+P52505). In words: Inhibition of NADH oxidase activity. Type of assay: protein-complex assay. Summed up: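 Beef-heart submitochondrial particles (sonicated frozen-thawed mitochondria), preactivated with 300 µM NADH, assayed at 22 °C in 50 mM potassium phosphate pH 7.4, 1 mM EDTA (0.28 nM complex I). Aerobic oxidation of 75 µM NADH with no added quinone, followed at 340 nm. Ethanolic compound added cumulatively, 5 min on ice per step, ethanol ≤2%. IC50 is the final concentration giving 50% inhibition.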
Chain of Mitochondrial complex I; NADH oxidoreductase (P25708 21-464 limits assumed, other chains not shown): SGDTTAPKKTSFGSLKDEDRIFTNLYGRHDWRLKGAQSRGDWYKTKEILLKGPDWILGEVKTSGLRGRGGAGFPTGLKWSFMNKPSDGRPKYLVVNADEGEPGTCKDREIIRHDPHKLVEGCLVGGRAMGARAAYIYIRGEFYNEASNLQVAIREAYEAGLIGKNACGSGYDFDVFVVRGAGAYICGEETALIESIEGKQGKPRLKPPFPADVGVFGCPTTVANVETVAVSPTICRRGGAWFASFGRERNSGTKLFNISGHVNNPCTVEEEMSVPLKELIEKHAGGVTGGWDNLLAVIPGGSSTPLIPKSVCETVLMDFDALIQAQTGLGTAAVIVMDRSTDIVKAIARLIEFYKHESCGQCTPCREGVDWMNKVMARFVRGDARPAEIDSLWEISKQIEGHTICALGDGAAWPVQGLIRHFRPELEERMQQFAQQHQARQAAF

Assay [2] is described as follows: Ratio of IC50 of DB to that of NADH oxidase. Summed up:
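Ratio of two IC50 values measured on NADH-activated beef heart submitochondrial particles (0.28 nM complex I, 22 °C, pH 7.4 phosphate/EDTA). The numerator IC50 comes from NADH:decylubiquinone oxidoreductase (75 µM NADH, 30 µM DB, plus antimycin and cyanide). The denominator IC50 comes from aerobic NADH oxidase (75 µM NADH, no added quinone). Both activities were read at 340 nm.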

Assay [3] addresses Mitochondrial complex I; NADH oxidoreductase (Bos taurus) (UniProt P25708+P52505). In words: Relative potency of inhibition of NADH oxidase (IC50); 4-dehydroxy-4-hydroxylimonorolliniastatin-1 as standard. The assay is classed as protein-complex assay. Summed up:
(§1)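 Derived value: the compound's NADH oxidase IC50 expressed relative to that of the reference acetogenin. The oxidase assay used NADH-activated beef heart submitochondrial particles (0.28 nM complex I) oxidising 75 µM NADH aerobically without added quinone, at 22 °C and pH 7.4. Inhibitor was added stepwise with 5 min incubations on ice, and NADH decrease was followed at 340 nm.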

Assay [4] can be described thus: Percent of relative potency by NADH oxidase assay. Put shortly: as §1
Assay [5] in a line: Inhibition of NADH decylubiquinone (DB) oxidoreductase activity. Also noted: species or system Bos taurus. Summed up:
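Beef heart submitochondrial particles from sonicated frozen-thawed mitochondria, NADH-activated (300 µM) at 0.5 mg·mL⁻¹. Assay at 22 °C in 50 mM K phosphate pH 7.4, 1 mM EDTA, 0.28 nM complex I, with 75 µM NADH, 30 µM decylubiquinone, 2 µM antimycin and 2 mM KCN. Inhibitor titrated as ethanolic additions (5 min on ice each). NADH loss read at 340 nm; IC50 taken at 50% inhibition.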

In the case of `CCCCCCCCCCC(=O)[C@H]1CC[C@@H]([C@@H]2CC[C@H]([C@H](O)CCCCCCCCCCC(=O)CC3=C[C@H](C)OC3=O)O2)O1`, the 50% inhibitory concentration (IC50) in assay [1] was found to be 0.34 nM; in assay [5] it was 0.6 nM. Further, the Ratio in assay [2] is 1.8. The Relative potency in assay [3] turned out to be 1.4; in assay [4], 73.5.

Regarding `CCCCC[C@H](O)CCCC[C@H](O)[C@H]1CC[C@H]([C@H]2CC[C@H]([C@H](O)CCCCCCCCCCCCC3=C[C@H](C)OC3=O)O2)O1` [MOTRILIN], the figures for the IC50 in assay [1] and in assay [5] were 0.41 nM and 0.81 nM, respectively. For the same compound, in assay [2], the Ratio came to 2. The Relative potency in assay [3] stood at 1.6; in assay [4], 61.

Consider `CCCCCCCCCC[C@H](OS(C)(=O)=O)[C@H]1CC[C@@H]([C@@H]2CC[C@H]([C@@H](CCCCCCCCCC[C@H](CC3=C[C@H](C)OC3=O)OS(C)(=O)=O)OS(C)(=O)=O)O2)O1`, for which the IC50 in assay [1] is 1.68 nM; in assay [5] it was 438 nM. The Ratio in assay [2] came out at 260. Also, the Relative potency in assay [4] stood at 6.7.

For `CCCCCCCCCC[C@H](O)[C@H]1CC[C@@H]([C@@H]2CC[C@H]([C@H](O)CCCCCCCCCC[C@@H](O)CC3=C[C@H](C)OC3=O)O2)O1` [rolliniastatin-1], the 50% inhibitory concentration (IC50) in assay [1] turned out to be 0.6 nM; in assay [5], 0.74 nM. Further, in assay [2], the Ratio was 1.2. The figures for the Relative potency in assay [3] and in assay [4] were 2.4 and 41.7, respectively.

Regarding `CCCCCCCCCC/C(=N\O)[C@H]1CC[C@@H]([C@@H]2CC[C@H]([C@H](O)CCCCCCCCCC/C(CC3=C[C@H](C)OC3=O)=N\O)O2)O1`, the results for the IC50 in assay [1] and in assay [5] were 0.34 nM and 0.39 nM, respectively. The Ratio in assay [2] is 1.1. Further, the Relative potency in assay [3] was found to be 1.4; in assay [4] it was 73.5.

For the compound `CCCCCCCCCC[C@H](O)[C@H]1CC[C@H]([C@H]2CC[C@H]([C@H](O)CCCCC(O)CCCCCCCC3=C[C@H](C)OC3=O)O2)O1` (stereo partly specified), the figures for the IC50 in assay [1] and in assay [5] were 0.95 nM and 1.9 nM, respectively. The Ratio in assay [2] came out at 2. Moreover, the Relative potency in assay [3] amounted to 3.8; in assay [4], 26.3.

For the compound `CCCCCC[C@@H](CCC[C@H](OC(C)=O)[C@H]1CC[C@H]([C@H]2CC[C@H]([C@@H](CCCCCCCCCCCCC3=C[C@H](C)OC3=O)OC(C)=O)O2)O1)OC(C)=O`, the IC50 amounted to 5 nM in assay [1] and 2940 nM in assay [5]. Besides, the Ratio in assay [2] was determined as 587. In addition, the Relative potency in assay [3] was found to be 20.

In the case of `CCCCCC[C@H](O)CCC[C@H](O)[C@H]1CC[C@H]([C@H]2CC[C@H]([C@H](O)CCCCCCCCCCCCC3=C[C@H](C)OC3=O)O2)O1` [SQUAMOCIN], the IC50 in assay [1] was 0.59 nM; in assay [5], 0.77 nM. Besides, the Ratio in assay [2] came out at 1.3. Besides, the values for the Relative potency in assay [3] and in assay [4] were 2.4 and 42.3, respectively.

With `CCCCCC[C@H](CCC[C@@H](N=[N+]=[N-])[C@H]1CC[C@H]([C@H]2CC[C@H]([C@H](CCCCCCCCCCCCC3=C[C@H](C)OC3=O)N=[N+]=[N-])O2)O1)N=[N+]=[N-]`, the values for the IC50 in assay [1] and in assay [5] were 18 nM and 315 nM, respectively. The Ratio in assay [2] was found to be 17. This compound yielded a Relative potency in assay [3] of 72.

Turning to `CCCCCCCCCC[C@H](O)[C@H]1CC[C@@H]([C@@H]2CC[C@H]([C@H](O)CCCCCCCCCCC(=O)CC3=C[C@H](C)OC3=O)O2)O1`, the values for the IC50 in assay [1] and in assay [5] were 0.42 nM and 0.45 nM, respectively. The Ratio in assay [2] is 1.1. Besides, the Relative potency in assay [3] was determined as 1.7; in assay [4], 59.5.

Take `CCCCCCCCCCC(=O)[C@H]1CC[C@H]([C@H]2CC[C@H](C(=O)CCCCC(=O)CCCCCCCC3=C[C@H](C)OC3=O)O2)O1`: the figures for the IC50 in assay [1] and in assay [5] were 1.65 nM and 2.5 nM, respectively. For the same compound, in assay [2], the Ratio was determined as 1.5. In assay [3], this compound registered a Relative potency of 6.6.

For the compound `CCCCCC(CCCC[C@H](OC(C)=O)[C@H]1CC[C@H]([C@H]2CC[C@H]([C@@H](CCCCCCCCCCCCC3=C[C@H](C)OC3=O)OC(C)=O)O2)O1)OC(C)=O` (stereo partly specified), the figures for the IC50 in assay [1] and in assay [5] were 2.1 nM and 248 nM, respectively. Also, the Ratio in assay [2] is 118. For the same compound, in assay [3], the Relative potency turned out to be 8.4.

For the compound `CCCCCCCCCC[C@@H](O)[C@@H]1CC[C@@H]([C@@H]2CC[C@@H]([C@H](O)CCCCCCCCCC(O)CC3=CC(C)OC3=O)O2)O1` (stereo partly specified) [BULLATACIN], the IC50 in assay [1] turned out to be 0.51 nM; in assay [5], 0.61 nM. Also, the Ratio in assay [2] came to 1.2. The Relative potency in assay [3] was 2; in assay [4], 49.

In the case of `CCCCCCCCCC[C@H](O)[C@H]1CC[C@H]([C@H]2CC[C@H]([C@H](O)CCCC/C(CCCCCCCC3=C[C@H](C)OC3=O)=N\O)O2)O1`, the IC50 in assay [1] was 0.34 nM; in assay [5], 0.67 nM. Moreover, in assay [2], the Ratio turned out to be 2. The Relative potency worked out at 1.4 in assay [3] and 73.5 in assay [4].

Turning to `CCCCCC[C@@H](CCC[C@H](OS(C)(=O)=O)[C@H]1CC[C@H]([C@H]2CC[C@H]([C@@H](CCCCCCCCCCCCC3=C[C@H](C)OC3=O)OS(C)(=O)=O)O2)O1)OS(C)(=O)=O`, the figures for the IC50 in assay [1] and in assay [5] were 14.1 nM and 2040 nM, respectively. Further, in assay [2], the Ratio came out at 144. In assay [3], this compound displayed a Relative potency of 56.

As to `CCCCCCCCCC[C@H](O)[C@H]1CC[C@H]([C@H]2CC[C@H]([C@H](O)CCCCC(=O)CCCCCCCC3=C[C@H](C)OC3=O)O2)O1` [GUANACONE], the IC50 in assay [1] amounted to 1.52 nM; in assay [5], 2.1 nM. Further, in assay [2], the Ratio stood at 1.4. Further, the Relative potency in assay [3] came to 6.1.

Consider `CCCCCC(CCCC[C@H](OS(C)(=O)=O)[C@H]1CC[C@H]([C@H]2CC[C@H]([C@@H](CCCCCCCCCCCCC3=C[C@H](C)OC3=O)OS(C)(=O)=O)O2)O1)OS(C)(=O)=O` (stereo partly specified), for which the IC50 in assay [1] worked out at 2.9 nM; in assay [5], 64 nM. Also, the Ratio in assay [2] is 22. The same compound showed a Relative potency in assay [3] of 12.

Take `CCCCCCC(=O)CCC[C@H](O)[C@H]1CC[C@H]([C@H]2CC[C@H]([C@H](O)CCCCCCCCCCCCC3=C[C@H](C)OC3=O)O2)O1`: the 50% inhibitory concentration (IC50) in assay [1] is 0.65 nM; in assay [5], 1.3 nM. For the same compound, in assay [2], the Ratio stood at 1.9. Besides, the values for the Relative potency in assay [3] and in assay [4] were 2.6 and 38.5, respectively.

In the case of `CCCCCCCCCC[C@H](OC(C)=O)[C@H]1CC[C@@H]([C@@H]2CC[C@H]([C@@H](CCCCCCCCCC[C@H](CC3=C[C@H](C)OC3=O)OC(C)=O)OC(C)=O)O2)O1`, the IC50 was determined as 1.46 nM in assay [1] and 1890 nM in assay [5]. Moreover, in assay [2], the Ratio was determined as 1300. Moreover, the Relative potency in assay [3] is 5.8.

With `CCCCCCCCCC[C@H](O)[C@H]1CC[C@@H]([C@@H]2CC[C@H]([C@H](O)CCCCCCCC[C@@H](O)CC3=C[C@H](C)OC3=O)O2)O1`, the IC50 was found to be 0.33 nM in assay [1] and 0.83 nM in assay [5]. Further, the Ratio in assay [2] was 2.5. Also, the Relative potency worked out at 1.3 in assay [3] and 75.8 in assay [4].

As for `CCCCCCCCCC[C@H](O)[C@H]1CC[C@@H]([C@@H]2CC[C@H]([C@H](O)CCCCCCCCCC/C(CC3=C[C@H](C)OC3=O)=N\O)O2)O1`, the results for the IC50 in assay [1] and in assay [5] were 0.25 nM and 0.29 nM, respectively. Further, the Ratio in assay [2] turned out to be 1.1. Besides, the Relative potency in assay [3] came to 1; in assay [4] it was 100.

As for `CCCCCCCCCC[C@H](O)[C@H]1CC[C@H]([C@H]2CC[C@H]([C@H](O)CCCCCCCCCCCCC3=C[C@H](C)OC3=O)O2)O1` [BULLANIN], the values for the IC50 in assay [1] and in assay [5] were 0.32 nM and 0.44 nM, respectively. The Ratio in assay [2] is 1.4. Also, the results for the Relative potency in assay [3] and in assay [4] were 1.3 and 78.1, respectively.

With `CCCCCC/C(CCC[C@H](O)[C@H]1CC[C@H]([C@H]2CC[C@H]([C@H](O)CCCCCCCCCCCCC3=C[C@H](C)OC3=O)O2)O1)=N\O`, the IC50 in assay [1] was 0.74 nM; in assay [5], 0.9 nM. Also, in assay [2], the Ratio turned out to be 1.2. For the same compound, the Relative potency in assay [3] came to 3; in assay [4] it was 33.8.

A word on the IC50: it is the concentration that inhibits the measured activity by half.
